Results on 28 compounds are retold here after ChEMBL document CHEMBL5537124, “Unexpected rearrangement of ivermectin in the synthesis of new derivatives with trypanocidal and antiplasmodial activities” (Eur J Med Chem, 2024).

The subject of series [1] is Trypanosoma brucei brucei. Kind of series: Trypanocidal activity against Trypanosoma brucei brucei 221a assessed as parasite growth inhibition measured after 24 hrs by resazurin dye based microplate reader analysis. Format: functional. The method, boiled down: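 Seeded at 1 × 10^4 mL-1 (T. b. brucei) or 5 × 10^4 mL-1 (HL-60) in Baltz medium with 16.7 % bovine serum and 0.9 % DMSO. Test compounds given as tenfold dilutions from 100 μM to 1 nM. Incubated at 37 °C, 5 % CO2. Resazurin added after 24 h, then a further 48 h. Absorbance read at 570/630 nm. GI50 obtained by linear interpolation; mean ± SD of three independent experiments.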
In general terms: Resazurin is reduced to fluorescent resorufin, in cell work by metabolically active cells.

Series [2] in a line: Selectivity index, ratio of GI50 for human HL-60 cells to GI50 for Trypanosoma brucei brucei 221a. It is filed as toxicity. Conditions: HL-60 cells versus Trypanosoma brucei brucei 221a, read-out: RatioGI50. The method, boiled down: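 Ratio of GI50 for HL-60 to GI50 for T. b. brucei, both from the resazurin growth assay.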
The subject of the next series is Plasmodium berghei. Kind of series: Antiplasmodial activity against luciferase-expressing Plasmodium berghei infected in human Huh-7 cells assessed as reduction in parasitic load pretreated for 1 hr with cells followed by parasite infection and measured 48 hrs post infection by firefly luciferase assay. It is filed as functional, organism-based. To be noted: Plasmodium berghei, Huh-7. The method, boiled down:
(§1)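 Huh7 hepatoma cells in RPMI-1640 with 10 % FCS, seeded at 1 × 10^4 per well and left overnight. Seven compound concentrations, serially diluted from 10 mM DMSO stocks, applied 1 h before infection; DMSO vehicle control. PbGFP-Luciferase sporozoites from An. stephensi salivary glands added 1:1, plates spun 1800 × g for 5 min. Confluency by AlamarBlue at 46 hpi; parasite load by firefly luciferase at 48 hpi. IC50 from nonlinear regression.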

A further series relates to Huh-7. Kind of series: Cytotoxicity against human Huh-7 cells infected with luciferase-expressing Plasmodium berghei assessed as effect on cell confluency pretreated for 1 hr followed by parasite infection and measured 46 hrs post infection by alamar blue staining based analysis. Format: toxicity. Conditions: huh-7, 47 h. In short, it runs like this: as §1

As usually defined, the GI50 is the concentration at which growth is held to half of that of the control. As for `CC[C@H](C)[C@H]1O[C@]2(CC[C@@H]1C)C[C@@H]1C[C@@H](C/C=C(\C)[C@H](NC(=O)CCl)[C@@H](C)/C=C/C=C3\CO[C@@H]4[C@H](O)C(C)=C[C@@H](C(=O)O1)[C@]34O)O2`, the GI50 in series [1] worked out at 0.063 µM. In series [2], the selectivity ratio came out at 47.6.

Take `CC[C@H](C)[C@H]1O[C@]2(CC[C@@H]1C)C[C@@H]1C[C@@H](C/C=C(\C)[C@H](NC(=O)c3ccco3)[C@@H](C)/C=C/C=C3\CO[C@@H]4[C@H](O)C(C)=C[C@@H](C(=O)O1)[C@]34O)O2`: the GI50 in series [1] was 10.2 µM. Besides, in series [2], the selectivity ratio is 3.1.

Regarding `CC[n+]1c(-c2ccccc2)c2cc(N)ccc2c2ccc(N)cc21` [HOMIDIUM BROMIDE], the 50% growth inhibitory concentration (GI50) in series [1] worked out at 0.086 µM. In addition, in series [2], the selectivity ratio was 67.4.

With `Cc1ccc(C(=O)Nc2ccc(S(=O)(=O)O)c3cc(S(=O)(=O)O)cc(S(=O)(=O)O)c23)cc1NC(=O)c1cccc(NC(=O)Nc2cccc(C(=O)Nc3cc(C(=O)Nc4ccc(S(=O)(=O)O)c5cc(S(=O)(=O)O)cc(S(=O)(=O)O)c45)ccc3C)c2)c1` [SURAMIN], the GI50 in series [1] stood at 0.036 µM. The selectivity ratio in series [2] was over 2780.

Regarding `CC[C@H](C)[C@H]1O[C@]2(CC[C@@H]1C)C[C@@H]1C[C@@H](C/C=C(\C)[C@H](NC(=O)c3ccco3)[C@@H](C)/C=C/C=C3\CO[C@@H]4[C@H](O)[C@](C)(O)C=C(C(=O)O1)[C@]34O)O2`, the 50% growth inhibitory concentration (GI50) in series [1] came out at 4.7 µM. In series [2], the selectivity ratio worked out at 7.

As to `CC[C@H](C)[C@H]1O[C@]2(CC[C@@H]1C)C[C@@H]1C[C@@H](C/C=C(\C)[C@H](NC(=O)c3ccccc3)[C@@H](C)/C=C/C=C3\CO[C@@H]4[C@H](O)[C@](C)(O)C=C(C(=O)O1)[C@]34O)O2`, in series [1], the GI50 worked out at 4.3 µM. The selectivity ratio in series [2] was determined as 7.

For `CC[C@H](C)[C@H]1O[C@]2(CC[C@@H]1C)C[C@@H]1C[C@@H](C/C=C(\C)[C@H](NC(=O)COC)[C@@H](C)/C=C/C=C3\CO[C@@H]4[C@H](O)[C@](C)(O)C=C(C(=O)O1)[C@]34O)O2`, in series [1], the GI50 was 18.2 µM. In series [2], the selectivity ratio amounted to 1.8.

Turning to `CC[C@H](C)[C@H]1O[C@]2(CC[C@@H]1C)C[C@@H]1C[C@@H](C/C=C(\C)[C@H](NC(=O)CCl)[C@@H](C)/C=C/C=C3\CO[C@@H]4[C@H](O)[C@](C)(O)C=C(C(=O)O1)[C@]34O)O2`, the GI50 in series [1] amounted to 0.064 µM. Also, the selectivity ratio in series [2] came to 67.2.

With `CC[C@H](C)[C@H]1O[C@]2(CC[C@@H]1C)C[C@@H]1C[C@@H](C/C=C(\C)[C@H](NC(=O)C(C)C)[C@@H](C)/C=C/C=C3\CO[C@@H]4[C@H](O)[C@](C)(O)C=C(C(=O)O1)[C@]34O)O2`, the GI50 in series [1] was determined as 6.6 µM. For the same compound, in series [2], the selectivity ratio is 5.1.

Consider `CCCCCCCCCC(=O)N[C@H]1/C(C)=C/C[C@@H]2C[C@@H](C[C@]3(CC[C@H](C)[C@@H]([C@@H](C)CC)O3)O2)OC(=O)C2=C[C@@](C)(O)[C@@H](O)[C@H]3OC/C(=C\C=C\[C@@H]1C)[C@@]23O`, for which the GI50 in series [1] is 4.1 µM. Besides, in series [2], the selectivity ratio was determined as 7.8.

With `CCC(=O)N[C@H]1/C(C)=C/C[C@@H]2C[C@@H](C[C@]3(CC[C@H](C)[C@@H]([C@@H](C)CC)O3)O2)OC(=O)[C@@H]2C=C(C)[C@@H](O)[C@H]3OC/C(=C\C=C\[C@@H]1C)[C@]32O`, in series [1], the GI50 is 7.4 µM. For the same compound, the selectivity ratio in series [2] came out at 4.3.

Regarding IVERMECTIN, the GI50 in series [1] amounted to 14.6 µM.

The term IC50 denotes the point on the concentration scale where inhibition reaches its midpoint. Consider `CC[C@H](C)[C@H]1O[C@]2(CC[C@@H]1C)C[C@@H]1C[C@@H](C/C=C(\C)[C@@H](O)[C@@H](C)/C=C/C=C3\CO[C@@H]4[C@H](O)C(C)=C[C@@H](C(=O)O1)[C@]34O)O2` [IVM AGLYCONE], for which, in the series with Plasmodium berghei, the IC50 was 5450 nM. In addition, in series [1], the GI50 worked out at 6.1 µM. Moreover, the selectivity ratio in series [2] is 5.8. For the same compound, the Activity result in the series with Huh-7 was “Non-Toxic”.

With `CC[C@H](C)[C@H]1O[C@]2(CC[C@@H]1C)C[C@@H]1C[C@@H](C/C=C(\C)[C@H](NC(=O)c3ccc(OC)c(O)c3)[C@@H](C)/C=C/C=C3\CO[C@@H]4[C@H](O)[C@](C)(O)C=C(C(=O)O1)[C@]34O)O2`, the 50% growth inhibitory concentration (GI50) in series [1] amounted to 4.1 µM. Also, the selectivity ratio in series [2] turned out to be 8.

Take `CC[C@H](C)[C@H]1O[C@]2(CC[C@@H]1C)C[C@@H]1C[C@@H](C/C=C(\C)[C@H](NC(=O)C34CC5CC(CC(C5)C3)C4)[C@@H](C)/C=C/C=C3\CO[C@@H]4[C@H](O)[C@](C)(O)C=C(C(=O)O1)[C@]34O)O2`: the 50% growth inhibitory concentration (GI50) in series [1] stood at 3 µM. Also, in series [2], the selectivity ratio was 10.3.

In the case of `CCCCCCCCCC(=O)N[C@H]1/C(C)=C/C[C@@H]2C[C@@H](C[C@]3(CC[C@H](C)[C@@H]([C@@H](C)CC)O3)O2)OC(=O)[C@@H]2C=C(C)[C@@H](O)[C@H]3OC/C(=C\C=C\[C@@H]1C)[C@]32O`, the GI50 in series [1] was determined as 9.3 µM. In series [2], the selectivity ratio worked out at 3.2.

For the compound `CC[C@H](C)[C@H]1O[C@]2(CC[C@@H]1C)C[C@@H]1C[C@@H](C/C=C(\C)[C@H](NC(=O)c3ccc(OC)c(OC)c3)[C@@H](C)/C=C/C=C3\CO[C@@H]4[C@H](O)C(C)=C[C@@H](C(=O)O1)[C@]34O)O2`, in series [1], the GI50 was found to be 5.8 µM. Also, the selectivity ratio in series [2] was determined as 5.6.

Turning to `CC[C@H](C)[C@H]1O[C@]2(CC[C@@H]1C)C[C@@H]1C[C@@H](C/C=C(\C)[C@H](NC(=O)C34CC5CC(CC(C5)C3)C4)[C@@H](C)/C=C/C=C3\CO[C@@H]4[C@H](O)C(C)=C[C@@H](C(=O)O1)[C@]34O)O2`, the GI50 in series [1] came out at 19.1 µM. Also, the selectivity ratio in series [2] amounted to 1.6.

On to `CC[C@H](C)[C@H]1O[C@]2(CC[C@@H]1C)C[C@@H]1C[C@@H](C/C=C(\C)[C@@H](O[C@H]3C[C@H](OC)[C@@H](O[C@H]4C[C@H](OC)[C@@H](O)[C@H](C)O4)[C@H](C)O3)[C@@H](C)/C=C/C=C3\CO[C@@H]4[C@H](O)[C@](C)(O)C=C(C(=O)O1)[C@]34O)O2`, for which the IC50 in the series on Plasmodium berghei amounted to 4720 nM. In addition, the GI50 in series [1] is 20 µM. The selectivity ratio in series [2] worked out at 1.6. The Activity entry in the series on Huh-7 is listed as “Non-Toxic”.

With `CC[C@H](C)[C@H]1O[C@]2(CC[C@@H]1C)C[C@@H]1C[C@@H](C/C=C(\C)[C@H](NC(=O)c3ccccc3)[C@@H](C)/C=C/C=C3\CO[C@@H]4[C@H](O)C(C)=C[C@@H](C(=O)O1)[C@]34O)O2`, the GI50 in series [1] stood at 8.6 µM. In addition, the selectivity ratio in series [2] was 3.6.

For the compound `CC[C@H](C)[C@H]1O[C@]2(CC[C@@H]1C)C[C@@H]1C[C@@H](C/C=C(\C)[C@H](NC(=O)COC)[C@@H](C)/C=C/C=C3\CO[C@@H]4[C@H](O)C(C)=C[C@@H](C(=O)O1)[C@]34O)O2`, in series [1], the GI50 stood at 14.4 µM. Further, the selectivity ratio in series [2] stood at 2.3.

`CCC(=O)N[C@H]1/C(C)=C/C[C@@H]2C[C@@H](C[C@]3(CC[C@H](C)[C@@H]([C@@H](C)CC)O3)O2)OC(=O)C2=C[C@@](C)(O)[C@@H](O)[C@H]3OC/C(=C\C=C\[C@@H]1C)[C@@]23O`: the concentration for 50% growth inhibition (GI50) in series [1] is 8.1 µM. Besides, the selectivity ratio in series [2] was 4.3.

For `CC[C@H](C)[C@H]1O[C@]2(CC[C@@H]1C)C[C@@H]1C[C@@H](C/C=C(\C)[C@H](NC(C)=O)[C@@H](C)/C=C/C=C3\CO[C@@H]4[C@H](O)C(C)=C[C@@H](C(=O)O1)[C@]34O)O2`, the IC50 in the series with Plasmodium berghei was 1520 nM. The 50% growth inhibitory concentration (GI50) in series [1] worked out at 5.5 µM. Moreover, the selectivity ratio in series [2] was 5.8. Besides, in the series with Huh-7, the Activity result was “Non-Toxic”.

On to `CC[C@H](C)[C@H]1O[C@]2(CC[C@@H]1C)C[C@@H]1C[C@@H](C/C=C(\C)[C@H](NC(=O)c3ccc(OC)c(O)c3)[C@@H](C)/C=C/C=C3\CO[C@@H]4[C@H](O)C(C)=C[C@@H](C(=O)O1)[C@]34O)O2`, for which the GI50 in series [1] is 3.9 µM. The selectivity ratio in series [2] was found to be 8.2.

For the compound `CC[C@H](C)[C@H]1O[C@]2(CC[C@@H]1C)C[C@@H]1C[C@@H](C/C=C(\C)[C@@H](O)[C@@H](C)/C=C/C=C3\CO[C@@H]4[C@H](O)[C@](C)(O)C=C(C(=O)O1)[C@]34O)O2`, the IC50 with Plasmodium berghei was 2850 nM. The GI50 in series [1] amounted to 12.1 µM. Also, in series [2], the selectivity ratio worked out at 2.6. The Activity result in the series with Huh-7 is on record as “Non-Toxic”.

Regarding `CC[C@H](C)[C@H]1O[C@]2(CC[C@@H]1C)C[C@@H]1C[C@@H](C/C=C(\C)[C@H](NC(=O)C(C)C)[C@@H](C)/C=C/C=C3\CO[C@@H]4[C@H](O)C(C)=C[C@@H](C(=O)O1)[C@]34O)O2`, in series [1], the GI50 came to 10.2 µM. The selectivity ratio in series [2] is 3.3.

With `CC[C@H](C)[C@H]1O[C@]2(CC[C@@H]1C)C[C@@H]1C[C@@H](C/C=C(\C)[C@H](NC(C)=O)[C@@H](C)/C=C/C=C3\CO[C@@H]4[C@H](O)[C@](C)(O)C=C(C(=O)O1)[C@]34O)O2`, the IC50 with Plasmodium berghei is 379 nM. Also, the GI50 in series [1] is 7.5 µM. Moreover, in series [2], the selectivity ratio worked out at 4.5. Also, in the series with Huh-7, the Activity entry is given as “Non-Toxic”.

Take `CC[C@H](C)[C@H]1O[C@]2(CC[C@@H]1C)C[C@@H]1C[C@@H](C/C=C(\C)[C@H](NC(=O)c3ccc(OC)c(OC)c3)[C@@H](C)/C=C/C=C3\CO[C@@H]4[C@H](O)[C@](C)(O)C=C(C(=O)O1)[C@]34O)O2`: in series [1], the GI50 came out at 5 µM. Besides, the selectivity ratio in series [2] was 6.4.
